In ChEMBL document CHEMBL4406821, “Novel dual inhibitors targeting CDK4 and VEGFR2 synergistically suppressed cancer progression and angiogenesis” (Eur J Med Chem, 2019):
Activity calls are given as the source filed them. The calls are words filed in the database; no cut-off is given here.

Assays:
[1] = system: Platelet-derived growth factor receptor alpha (Homo sapiens), P16234 [D842V]; test: Inhibition of recombinant human PDGFRalpha D842V mutant (550 to end residues) at 1 uM using GGMEDIYFEFMGGKKK as substrate incubated for 40 mins in presence of [gamma-33P]-ATP by scintillation counting method relative to control
Sequence of Platelet-derived growth factor receptor alpha (Homo sapiens), P16234 [D842V] (P16234 whole entry D842V): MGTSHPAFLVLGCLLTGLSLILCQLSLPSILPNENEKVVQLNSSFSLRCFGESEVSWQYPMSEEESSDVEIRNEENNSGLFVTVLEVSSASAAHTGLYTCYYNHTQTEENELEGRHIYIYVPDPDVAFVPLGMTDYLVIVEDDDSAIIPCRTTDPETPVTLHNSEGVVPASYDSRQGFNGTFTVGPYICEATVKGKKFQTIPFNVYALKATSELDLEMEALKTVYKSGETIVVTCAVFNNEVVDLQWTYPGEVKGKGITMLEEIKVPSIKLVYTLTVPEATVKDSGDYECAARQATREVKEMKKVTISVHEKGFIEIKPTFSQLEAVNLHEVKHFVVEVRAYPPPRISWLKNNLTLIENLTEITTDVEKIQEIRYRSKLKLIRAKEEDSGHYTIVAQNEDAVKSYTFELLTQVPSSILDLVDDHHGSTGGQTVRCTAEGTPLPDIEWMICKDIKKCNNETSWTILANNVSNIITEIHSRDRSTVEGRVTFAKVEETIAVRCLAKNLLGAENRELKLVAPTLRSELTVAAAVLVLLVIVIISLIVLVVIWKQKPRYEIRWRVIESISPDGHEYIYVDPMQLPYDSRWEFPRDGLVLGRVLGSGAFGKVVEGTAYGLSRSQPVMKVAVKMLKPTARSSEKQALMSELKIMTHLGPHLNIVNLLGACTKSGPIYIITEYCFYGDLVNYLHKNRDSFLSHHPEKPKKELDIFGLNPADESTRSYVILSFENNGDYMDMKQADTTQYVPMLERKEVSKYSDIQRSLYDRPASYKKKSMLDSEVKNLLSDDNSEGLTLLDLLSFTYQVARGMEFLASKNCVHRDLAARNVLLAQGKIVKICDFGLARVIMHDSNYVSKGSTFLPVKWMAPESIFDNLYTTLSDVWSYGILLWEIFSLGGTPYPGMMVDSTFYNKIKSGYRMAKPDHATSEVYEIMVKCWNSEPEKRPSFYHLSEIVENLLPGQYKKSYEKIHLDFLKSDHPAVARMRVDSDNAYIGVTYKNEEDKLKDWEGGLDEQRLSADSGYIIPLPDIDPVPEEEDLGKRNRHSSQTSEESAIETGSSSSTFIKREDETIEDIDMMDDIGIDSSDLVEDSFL
Outline: (§1)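 Tested at a single 1 uM in an outsourced commercial kinase-profiling panel, read as percent inhibition. Each value is the mean of two independent experiments.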

MDA-MB-231 = test: Induction of apoptosis in human MDA-MB-231 cells assessed as increase in late apoptotic cells at 20 to 40 nM incubated for 48 hrs by annexin V FITC and propidium iodide staining based flow cytometry; assay type: functional, cell-based
Outline: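 Annexin V-FITC/PI double staining with flow-cytometric readout. MDA-MB-231, T-47D, SiHa and HeLa cells were treated with graded concentrations for 48 h. MDA-MB-231 and T-47D were grown in DMEM and SiHa in 1640 medium, each with 10% FBS and 1% penicillin/streptomycin at 37°C under 5% CO2. Early- and late-stage apoptotic fractions were scored.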

[2] = target: SNF-related serine/threonine-protein kinase (Homo sapiens) (UniProt Q9NRH2); test: Inhibition of recombinant human SNRK (1 to 505 residues) at 1 uM using KKLRRTLSFAEPG as substrate incubated for 40 mins in presence of [gamma-33P]-ATP by scintillation counting method relative to control; outline: as §1
[3] = target: Death-associated protein kinase 1 (Homo sapiens) (UniProt P53355); test: Inhibition of recombinant human DAPK1 (1 to 296 residues) at 1 uM using KKLNRTLSFAEPG as substrate incubated for 40 mins in presence of [gamma-33P]-ATP by scintillation counting method relative to control; outline: as §1
[4] = target: Mitogen-activated protein kinase kinase kinase 20 (Homo sapiens) (UniProt Q9NYL2); test: Inhibition of recombinant human full length ZAK at 1 uM using MBP as substrate incubated for 40 mins in presence of [gamma-33P]-ATP by scintillation counting method relative to control
Sequence of Mitogen-activated protein kinase kinase kinase 20 (Homo sapiens) (Q9NYL2 2-800 limits assumed): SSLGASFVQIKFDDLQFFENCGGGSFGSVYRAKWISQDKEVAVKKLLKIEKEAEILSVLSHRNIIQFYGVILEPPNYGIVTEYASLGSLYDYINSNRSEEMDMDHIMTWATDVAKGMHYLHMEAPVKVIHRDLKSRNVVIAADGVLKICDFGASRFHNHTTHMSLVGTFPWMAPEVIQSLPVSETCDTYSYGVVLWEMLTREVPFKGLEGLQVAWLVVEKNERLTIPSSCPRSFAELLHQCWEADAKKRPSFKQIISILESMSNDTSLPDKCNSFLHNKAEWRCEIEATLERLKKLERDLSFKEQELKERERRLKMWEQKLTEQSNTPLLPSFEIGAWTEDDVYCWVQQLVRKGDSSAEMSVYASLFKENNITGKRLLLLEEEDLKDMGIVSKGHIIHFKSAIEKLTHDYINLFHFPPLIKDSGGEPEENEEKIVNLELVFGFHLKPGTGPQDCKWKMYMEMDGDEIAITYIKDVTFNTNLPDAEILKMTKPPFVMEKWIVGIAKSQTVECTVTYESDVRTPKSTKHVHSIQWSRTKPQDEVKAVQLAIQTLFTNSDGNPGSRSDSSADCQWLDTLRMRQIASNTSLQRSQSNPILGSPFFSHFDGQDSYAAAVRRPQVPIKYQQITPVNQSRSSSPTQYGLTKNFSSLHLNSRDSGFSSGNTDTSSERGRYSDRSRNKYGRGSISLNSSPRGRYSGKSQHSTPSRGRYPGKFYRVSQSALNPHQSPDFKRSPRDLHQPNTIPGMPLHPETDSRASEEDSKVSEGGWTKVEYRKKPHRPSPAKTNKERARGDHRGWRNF

HeLa = test: Induction of cell cycle arrest in human HeLa cells assessed as decrease in accumulation in S phase at 40 to 80 nM incubated for 36 hrs by propidium iodide staining based flow cytometry; assay type: functional
Outline: (§2)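 Cells were treated with graded concentrations for 36 h, then fixed overnight in 70% ice-cold ethanol at 4°C and resuspended in PBS. Staining used 50 µg/ml PI plus 5 µg/ml RNase at 37°C for 30 min. DNA content was analysed by FACS to give G0/G1, S and G2/M fractions.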

[5] = target: Ribosomal protein S6 kinase alpha-6 (Homo sapiens) (UniProt Q9UK32); test: Inhibition of recombinant human full length RSK4 at 1 uM using LRRASLG as substrate incubated for 40 mins in presence of [gamma-33P]-ATP by scintillation counting method relative to control
[6] = system: Mast/stem cell growth factor receptor Kit (Homo sapiens), P10721 [D816V]; test: Inhibition of recombinant human cKIT D816V mutant (544 to end residues) at 1 uM using poly(Glu, Tyr) 4:1 as substrate incubated for 40 mins in presence of [gamma-33P]-ATP by scintillation counting method relative to control; outline: as §1
[7] = target: Receptor-interacting serine/threonine-protein kinase 2 (Homo sapiens) (UniProt O43353); test: Inhibition of recombinant human RIPK2 (1 to 299 residues) at 1 uM using myelin basic protein as substrate incubated for 40 mins in presence of [gamma-33P]-ATP by scintillation counting method relative to control
Sequence of Receptor-interacting serine/threonine-protein kinase 2 (Homo sapiens) (O43353 whole entry, the tested form may be a part): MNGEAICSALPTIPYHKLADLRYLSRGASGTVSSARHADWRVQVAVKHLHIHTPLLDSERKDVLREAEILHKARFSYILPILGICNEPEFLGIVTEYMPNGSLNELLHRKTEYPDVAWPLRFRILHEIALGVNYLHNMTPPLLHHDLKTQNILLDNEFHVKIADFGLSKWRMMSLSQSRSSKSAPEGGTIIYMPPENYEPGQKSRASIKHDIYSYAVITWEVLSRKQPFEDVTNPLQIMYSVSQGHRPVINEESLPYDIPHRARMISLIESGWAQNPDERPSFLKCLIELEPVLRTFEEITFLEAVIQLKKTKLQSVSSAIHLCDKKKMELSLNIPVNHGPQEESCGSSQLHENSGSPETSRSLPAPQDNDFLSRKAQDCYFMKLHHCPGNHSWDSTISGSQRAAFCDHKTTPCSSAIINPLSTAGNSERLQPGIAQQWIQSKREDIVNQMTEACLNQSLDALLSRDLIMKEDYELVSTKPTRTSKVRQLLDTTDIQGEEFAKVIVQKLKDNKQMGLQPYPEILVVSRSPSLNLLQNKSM

[8] = Toxicity in NOD/SCID BALB/c mouse xenografted with human SiHa cells assessed as toxic effects in heart at 40 mg/kg, po administered for 48 hrs by hematoxylin and eosin staining method; assay type: organism-based; settings: in vivo
[9] = target: Eukaryotic translation initiation factor 2-alpha kinase 3 (Homo sapiens) (UniProt Q9NZJ5); test: Inhibition of recombinant human PEK (536 to end residues) at 1 uM using RSRSRSRSRSRSRSR as substrate incubated for 40 mins in presence of [gamma-33P]-ATP by scintillation counting method relative to control
Sequence of Eukaryotic translation initiation factor 2-alpha kinase 3 (Homo sapiens) (Q9NZJ5 whole entry): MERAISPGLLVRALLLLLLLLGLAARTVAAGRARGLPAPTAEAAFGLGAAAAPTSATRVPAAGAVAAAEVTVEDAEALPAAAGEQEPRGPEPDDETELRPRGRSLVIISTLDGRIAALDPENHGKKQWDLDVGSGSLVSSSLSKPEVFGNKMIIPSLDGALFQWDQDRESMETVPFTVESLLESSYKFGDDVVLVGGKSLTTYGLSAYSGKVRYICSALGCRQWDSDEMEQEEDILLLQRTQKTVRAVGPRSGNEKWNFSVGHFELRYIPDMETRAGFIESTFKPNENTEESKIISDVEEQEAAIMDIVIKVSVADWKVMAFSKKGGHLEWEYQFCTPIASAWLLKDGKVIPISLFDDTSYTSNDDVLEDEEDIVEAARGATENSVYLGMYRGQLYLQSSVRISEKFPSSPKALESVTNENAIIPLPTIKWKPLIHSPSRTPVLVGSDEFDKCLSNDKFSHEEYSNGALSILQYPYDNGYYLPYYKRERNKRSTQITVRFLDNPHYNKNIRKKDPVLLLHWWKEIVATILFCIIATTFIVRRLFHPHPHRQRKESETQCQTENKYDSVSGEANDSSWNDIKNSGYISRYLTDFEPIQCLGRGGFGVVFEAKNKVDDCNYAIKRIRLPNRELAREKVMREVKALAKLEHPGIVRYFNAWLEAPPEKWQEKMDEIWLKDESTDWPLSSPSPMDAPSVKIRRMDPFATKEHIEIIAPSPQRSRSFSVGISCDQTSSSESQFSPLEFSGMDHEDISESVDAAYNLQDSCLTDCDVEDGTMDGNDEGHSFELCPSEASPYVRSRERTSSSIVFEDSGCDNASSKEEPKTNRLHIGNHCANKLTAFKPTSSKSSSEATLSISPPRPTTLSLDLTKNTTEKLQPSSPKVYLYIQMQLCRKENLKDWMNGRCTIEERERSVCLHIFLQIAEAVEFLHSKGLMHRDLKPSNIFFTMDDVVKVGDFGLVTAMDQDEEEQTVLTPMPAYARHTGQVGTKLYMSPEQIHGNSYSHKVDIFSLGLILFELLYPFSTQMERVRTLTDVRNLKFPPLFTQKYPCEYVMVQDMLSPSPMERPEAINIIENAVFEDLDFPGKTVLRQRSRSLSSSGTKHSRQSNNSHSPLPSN

[10] = target: Vascular endothelial growth factor receptor 2 (Homo sapiens, UniProt P35968); test: Inhibition of VEGFR2 in HUVEC cells assessed as reduction in Src phosphorylation at 20 to 40 nM incubated for 48 hrs by Western blot analysis; assay type: cell-based
Sequence of Vascular endothelial growth factor receptor 2 (P35968 whole entry): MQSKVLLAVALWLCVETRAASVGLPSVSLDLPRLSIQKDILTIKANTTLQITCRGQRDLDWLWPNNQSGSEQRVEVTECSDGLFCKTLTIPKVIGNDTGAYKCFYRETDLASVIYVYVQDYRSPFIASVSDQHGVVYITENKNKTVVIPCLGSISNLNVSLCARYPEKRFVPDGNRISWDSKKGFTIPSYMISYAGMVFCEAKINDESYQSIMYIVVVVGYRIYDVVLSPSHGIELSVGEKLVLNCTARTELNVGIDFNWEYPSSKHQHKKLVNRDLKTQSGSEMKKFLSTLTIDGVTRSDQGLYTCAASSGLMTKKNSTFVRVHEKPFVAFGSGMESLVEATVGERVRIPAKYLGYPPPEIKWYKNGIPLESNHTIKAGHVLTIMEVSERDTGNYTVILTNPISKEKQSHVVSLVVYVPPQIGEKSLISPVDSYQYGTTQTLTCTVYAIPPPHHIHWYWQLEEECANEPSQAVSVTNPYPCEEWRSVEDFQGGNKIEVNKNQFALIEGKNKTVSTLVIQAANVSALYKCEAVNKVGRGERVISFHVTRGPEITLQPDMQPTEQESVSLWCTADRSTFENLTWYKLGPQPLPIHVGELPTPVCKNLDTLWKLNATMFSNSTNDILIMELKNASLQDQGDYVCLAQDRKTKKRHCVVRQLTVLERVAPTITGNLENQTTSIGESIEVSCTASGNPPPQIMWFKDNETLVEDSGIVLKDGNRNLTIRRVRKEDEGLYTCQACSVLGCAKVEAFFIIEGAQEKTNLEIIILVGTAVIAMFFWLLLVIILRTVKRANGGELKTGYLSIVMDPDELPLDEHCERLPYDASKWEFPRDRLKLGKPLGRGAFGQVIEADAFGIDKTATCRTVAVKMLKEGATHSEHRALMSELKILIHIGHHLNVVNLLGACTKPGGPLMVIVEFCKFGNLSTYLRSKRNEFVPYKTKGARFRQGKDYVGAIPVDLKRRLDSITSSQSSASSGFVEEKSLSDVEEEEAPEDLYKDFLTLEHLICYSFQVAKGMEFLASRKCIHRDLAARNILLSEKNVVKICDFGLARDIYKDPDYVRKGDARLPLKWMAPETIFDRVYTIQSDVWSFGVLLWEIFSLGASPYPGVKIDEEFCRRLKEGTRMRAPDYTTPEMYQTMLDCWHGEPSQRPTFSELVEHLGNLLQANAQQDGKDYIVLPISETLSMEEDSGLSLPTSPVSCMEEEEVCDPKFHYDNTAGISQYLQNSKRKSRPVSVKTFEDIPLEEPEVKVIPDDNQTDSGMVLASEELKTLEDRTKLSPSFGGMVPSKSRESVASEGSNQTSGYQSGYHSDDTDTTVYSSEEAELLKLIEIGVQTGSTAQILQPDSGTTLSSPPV
Outline: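 HUVECs were maintained in 1640 medium with 10% FBS. They were treated with graded concentrations for 48 h, PBS-washed and lysed in RIPA buffer. Immunoblots were probed for total and phospho VEGFR2, STAT3, Akt, Erk1 and Src, each at 1:1000. β-actin served as loading control.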

[11] = target: Epithelial discoidin domain-containing receptor 1 (Homo sapiens) (UniProt Q08345); test: Inhibition of recombinant human DDR1 (492 to end residues) at 1 uM using KKKSPGEYVNIEFG as substrate incubated for 40 mins in presence of [gamma-33P]-ATP by scintillation counting method relative to control
Outline: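 Kinase panel profiling at 1 μM performed by Eurofins KinaseProfiler; percent inhibition reported as mean of two independent experiments.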

[12] = target: Serine/threonine-protein kinase SIK1 (Homo sapiens) (UniProt P57059); test: Inhibition of recombinant human SIK (1 to 281 residues) at 1 uM using AMARAASAAALARRR as substrate incubated for 40 mins in presence of [gamma-33P]-ATP by scintillation counting method relative to control
[13] = VRT (0 to t) in Sprague-Dawley rat at 10 mg/kg, po by HPLC-MS analysis; assay type: ADME, organism-based; settings: in vivo
[14] = target: [Pyruvate dehydrogenase (acetyl-transferring)] kinase isozyme 2, mitochondrial (Homo sapiens) (UniProt Q15119); test: Inhibition of recombinant human PDHK2 at 1 uM incubated for 40 mins in presence of [gamma-33P]-ATP by scintillation counting method relative to control; outline: as §1
[15] = target: Ephrin type-A receptor 8 (Homo sapiens) (UniProt P29322); test: Inhibition of recombinant human EPhA8 (615 to 911 residues) at 1 uM using KTFCGTPEYLAPEVRREPRILSEEEQEMFRDFDYIADWC as substrate incubated for 40 mins in presence of [gamma-33P]-ATP by scintillation counting method relative to control
[16] = target: eIF-2-alpha kinase GCN2 (Homo sapiens) (UniProt Q9P2K8); test: Inhibition of recombinant full length human GCN2 at 1 uM using RSRSRSRSRSRSRSR as substrate incubated for 40 mins in presence of [gamma-33P]-ATP by scintillation counting method relative to control; outline: as §1
[17] = target: Serine/threonine-protein kinase 32B (Homo sapiens) (UniProt Q9NY57); test: Inhibition of recombinant human full length STK32B at 1 uM using casein as substrate incubated for 40 mins in presence of [gamma-33P]-ATP by scintillation counting method relative to control
T47D = test: Induction of cell cycle arrest in human T47D cells assessed as accumulation in G2/M phase at 40 nM incubated for 36 hrs by propidium iodide staining based flow cytometry; assay type: functional; outline: as §2

Row | Structure (SMILES) | inhibition [1] [%] | Activity (MDA-MB-231) | inhibition [2] [%] | inhibition [3] [%] | inhibition [4] [%] | Activity (HeLa) | inhibition [5] [%] | inhibition [6] [%] | inhibition [7] [%] | Activity [8] | inhibition [9] [%] | inhibition [10] | inhibition [11] [%] | inhibition [12] [%] | VRT(t) [13] [h] | inhibition [14] [%] | inhibition [15] [%] | inhibition [16] [%] | inhibition [17] [%] | Activity (T47D)
1 | Cc1ccc(NC(=O)C2(C(=O)Nc3ccc(Nc4ncc(F)c(-c5cc(F)c6nc(C)n(C(C)C)c6c5)n4)cc3)CC2)cc1 | 48 | Active | 0 | 0 | 14 | Active | 22 | 0 | 46 | Non-Toxic | 2 | Active | 73 | 21 | 7 | 0 | 15 | 0 | 2 | –
2 | COc1cc2nccc(Oc3ccc(NC(=O)C4(C(=O)Nc5ccc(F)cc5)CC4)cc3)c2cc1OC [CABOZANTINIB] | – | – | – | – | – | – | – | – | – | – | – | – | – | – | – | – | – | – | – | Active
